Among the data in ChEMBL document CHEMBL1127512 (J Med Chem, 1994) are Ke, Ratio and Ki values, retold here.

Assay [1] can be described thus: (§1) Antagonist potency at a concentration of 100 nM. The class given is functional. In outline:
(§2)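 Electrically stimulated guinea pig ileal longitudinal muscle (ethylketazocine, morphine) and mouse vas deferens (DADLE). Antagonist 100 nM preincubated 15 min before standard agonist testing. IC50 ratio = agonist IC50 with antagonist divided by control agonist IC50 in the same preparation. For the kappa line, Ke = [antagonist]/(IC50 ratio − 1).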

For assay [2], the target named is T1, Opioid receptors; mu & kappa (Homo sapiens) (UniProt P41145+P35372). Nature of the assay: (§3) Selectivity ratio of kappa opioid receptor to that of mu opioid receptor. Type of assay: protein assay.
T1 sequence (P35372 whole entry, looked up): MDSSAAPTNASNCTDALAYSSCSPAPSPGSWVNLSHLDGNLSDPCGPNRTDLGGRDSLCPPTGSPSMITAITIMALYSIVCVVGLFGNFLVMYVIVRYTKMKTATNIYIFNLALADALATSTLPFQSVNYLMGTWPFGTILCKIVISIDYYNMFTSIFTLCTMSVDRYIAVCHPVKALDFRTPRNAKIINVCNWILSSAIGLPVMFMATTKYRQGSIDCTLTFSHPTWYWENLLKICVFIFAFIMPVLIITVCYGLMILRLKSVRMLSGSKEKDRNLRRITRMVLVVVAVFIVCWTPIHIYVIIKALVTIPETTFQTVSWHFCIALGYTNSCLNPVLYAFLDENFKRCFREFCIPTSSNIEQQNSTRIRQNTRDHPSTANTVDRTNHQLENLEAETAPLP
T1 sequence (P41145 whole entry, looked up): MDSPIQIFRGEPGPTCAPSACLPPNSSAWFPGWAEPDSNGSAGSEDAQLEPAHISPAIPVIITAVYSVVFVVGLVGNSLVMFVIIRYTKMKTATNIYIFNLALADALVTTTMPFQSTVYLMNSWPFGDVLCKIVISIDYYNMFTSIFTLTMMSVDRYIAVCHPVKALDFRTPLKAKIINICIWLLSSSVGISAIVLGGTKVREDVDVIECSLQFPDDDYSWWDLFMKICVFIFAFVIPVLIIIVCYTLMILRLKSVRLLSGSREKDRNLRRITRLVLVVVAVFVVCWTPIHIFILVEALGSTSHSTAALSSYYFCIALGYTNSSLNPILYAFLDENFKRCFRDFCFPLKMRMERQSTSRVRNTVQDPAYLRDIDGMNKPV
Assay [3] addresses T1, Opioid receptors; mu & kappa (Homo sapiens). Nature of the assay: Selectivity ratio of mu opioid receptor to that of kappa opioid receptor. Type of assay: protein assay.
Assay [4] deals with Opioid receptors; delta & kappa (Homo sapiens) (UniProt P41145+P41143). The experiment in a line: (§4) Selectivity ratio of kappa opioid receptor to that of delta opioid receptor. Type of assay: protein assay.
Sequence of Opioid receptors; delta & kappa (Homo sapiens) (P41143 whole entry, looked up): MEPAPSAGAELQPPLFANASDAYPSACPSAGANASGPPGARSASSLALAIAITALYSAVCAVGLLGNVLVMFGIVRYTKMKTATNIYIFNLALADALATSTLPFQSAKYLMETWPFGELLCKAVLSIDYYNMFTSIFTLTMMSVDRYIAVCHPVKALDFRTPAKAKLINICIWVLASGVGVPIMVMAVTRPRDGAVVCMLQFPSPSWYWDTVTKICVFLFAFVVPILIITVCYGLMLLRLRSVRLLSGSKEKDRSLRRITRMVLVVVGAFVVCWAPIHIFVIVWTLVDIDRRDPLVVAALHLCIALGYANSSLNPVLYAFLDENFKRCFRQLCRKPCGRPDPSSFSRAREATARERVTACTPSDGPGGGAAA
Sequence of Opioid receptors; delta & kappa (Homo sapiens) (P41145 whole entry, looked up): as the sequence (P41145 whole entry, looked up) above
Assay [5] relates to Opioid receptors; delta & kappa. The experiment in a line: Selectivity ratio of delta opioid receptor to that of kappa opioid receptor. Type of assay: protein assay.
Assay [6] can be described thus: (§5) Inhibitory concentration was tested on electrically stimulated guinea pig ileal longitudinal muscle using Morphine as mu opioid receptor agonist at 100 nM of the compound. Type of assay: functional. Summed up: as §2
Assay [7] is described as follows: (§6) Inhibitory concentration was tested on electrically stimulated guinea pig ileal longitudinal muscle using ethylketazocine as kappa opioid receptor agonist at 100 nM of the compound. The class given is functional. Summed up: as §2
Assay [8] has as its target Kappa-type opioid receptor (Cavia porcellus) (UniProt P41144). Described as §1. Type of assay: functional. In outline: as §2
Assay [9] shares this target. The description is as §3.
The target is the same in assay [10]. The assay is described as §4.
For assay [11], the target named is Delta-type opioid receptor (Mus musculus) (UniProt P32300). Nature of the assay: (§7) Inhibitory concentration was tested on electrically stimulated mouse vas deferens using DADLE as delta opioid receptor agonist at 100 nM of the compound. The class given is functional. In outline:
as §2

Assay [12] concerns the target Mu-type opioid receptor (Cavia porcellus) (UniProt P97266). Described as §5. Type of assay: functional. In outline: as §2
Assay [13] addresses Kappa-type opioid receptor (Cavia porcellus) (UniProt P41144). The assay is described as §6. The class given is functional. Summed up: as §2
A further assay deals with Mu-type opioid receptor (Cavia porcellus, UniProt P97266). Nature of the assay: The binding affinity against mu-opioid receptor using [3H]- DAMGO as radioligand. Summed up: (§8)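 Competition binding in guinea pig brain membranes against selective tritiated radioligands. Displacement of [3H]U69593 at kappa, [3H]DAMGO at mu, [3H]DPDPE at delta sites.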
Sequence of Mu-type opioid receptor (P97266 whole entry): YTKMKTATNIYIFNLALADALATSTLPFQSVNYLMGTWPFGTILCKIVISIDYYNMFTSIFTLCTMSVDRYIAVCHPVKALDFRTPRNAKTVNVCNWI
A short description of assay [14]: as §7. The class given is functional. In outline:
as §2

Assay [15] deals with Kappa-type opioid receptor (Cavia porcellus, UniProt P41144). The experiment in a line: The binding affinity on kappa-opioid receptor using [3H]- U-69,593 as radioligand. Summed up: as §8
Sequence of Kappa-type opioid receptor (P41144 whole entry): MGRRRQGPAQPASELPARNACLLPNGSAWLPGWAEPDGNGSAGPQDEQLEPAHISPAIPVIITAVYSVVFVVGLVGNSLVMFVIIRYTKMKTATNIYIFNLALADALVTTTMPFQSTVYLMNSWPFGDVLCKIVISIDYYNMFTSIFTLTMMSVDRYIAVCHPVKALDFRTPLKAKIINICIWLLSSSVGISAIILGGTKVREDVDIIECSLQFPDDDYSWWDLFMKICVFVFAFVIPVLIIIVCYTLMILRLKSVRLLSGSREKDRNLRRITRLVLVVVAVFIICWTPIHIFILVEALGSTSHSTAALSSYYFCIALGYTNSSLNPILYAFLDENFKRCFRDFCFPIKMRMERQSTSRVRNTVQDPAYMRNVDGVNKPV

SMILES strings stand for the structures. A value given as a limit tells only on which side of the number the result lay.

Sequence of Kappa-type opioid receptor (Cavia porcellus) (P41144 whole entry): as above
Sequence of Delta-type opioid receptor (Mus musculus) (P32300 whole entry): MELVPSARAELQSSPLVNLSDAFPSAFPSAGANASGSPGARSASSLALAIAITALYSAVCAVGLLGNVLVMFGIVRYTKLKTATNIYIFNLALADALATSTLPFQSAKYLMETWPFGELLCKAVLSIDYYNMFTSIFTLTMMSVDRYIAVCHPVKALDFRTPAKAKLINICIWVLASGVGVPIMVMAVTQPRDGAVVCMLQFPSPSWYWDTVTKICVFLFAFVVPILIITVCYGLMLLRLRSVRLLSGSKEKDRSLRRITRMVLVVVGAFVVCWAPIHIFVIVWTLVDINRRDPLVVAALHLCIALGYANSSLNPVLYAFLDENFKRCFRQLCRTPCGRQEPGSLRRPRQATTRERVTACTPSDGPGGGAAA
Sequence of Mu-type opioid receptor (Cavia porcellus) (P97266 whole entry): as the sequence (P97266 whole entry) above

In [1], `Oc1ccc2c3c1O[C@H]1c4[nH]c5c(c4C[C@@]4(O)[C@@H](C2)N(CC2CC2)CC[C@]314)C[C@@]1(O)[C@H]2Cc3ccc(O)c4c3[C@@]1(CCN2CC1CC1)[C@H]5O4` registered a Ke of 0.55 nM.

Molecule `O=C(NCCN1CC[C@]23c4c5ccc(O)c4O[C@H]2c2[nH]c4c(c2C[C@@]3(O)C1=C5)C[C@@]1(O)[C@H]2Cc3ccc(O)c5c3[C@@]1(CCN2CC1CC1)[C@H]4O5)OCc1ccccc1` had a Ke in assay [1] of 4 nM. Besides, the Ratio in assay [2] was found to be 5.7; in [3], 194; in assay [4] it was 5.7; in [5], 325; in assay [6], 4.5; in [7] it was 26.

Take `CC(=O)N1CC[C@]23c4c5ccc(O)c4O[C@H]2c2[nH]c4c(c2C[C@@]3(O)[C@H]1C5)C[C@@]1(O)[C@H]2Cc3ccc(O)c5c3[C@@]1(CCN2CC1CC1)[C@H]4O5`: the Ke in assay [8] is 30.3 nM. Besides, the Ratio came to 2.4 in assay [9]; 1.5 in assay [10]; 2.8 in [11]; 1.8 in assay [12]; 4.3 in [13].

Molecule `Oc1ccc2c3c1O[C@H]1c4[nH]c5c(c4C[C@@]4(O)[C@@H](C2)NCC[C@]314)C[C@@]1(O)[C@H]2Cc3ccc(O)c4c3[C@@]1(CCN2CC1CC1)[C@H]5O4` showed a Ke in assay [8] of 2.5 nM. For the same molecule, the Ratio is 22 in assay [9]; 4.8 in [10]; 8.5 in assay [11]; 1.9 in [12]; 41 in [13].

The Ki is the equilibrium dissociation constant of an inhibitor or competing ligand from its target. The low end stands for tighter binding, the high end for weaker binding. In assay [1], `NCCN1CC[C@]23c4c5ccc(O)c4O[C@H]2c2[nH]c4c(c2C[C@@]3(O)[C@H]1C5)C[C@@]1(O)[C@H]2Cc3ccc(O)c5c3[C@@]1(CCN2CC1CC1)[C@H]4O5` returned a Ke of 5.1 nM. Moreover, the Ratio in [2] was 12.5; in assay [14], 1.9; in assay [3] it was 14; in assay [4], 10; in [5], 41; in assay [6], 1.6. Besides, the Ratio in [7] was 20. For the same molecule, the results for the Ki (on Mu-type opioid receptor; in assay [15]) were 46 nM and 3.4 nM, respectively.

Regarding `NCC(=O)NCC(=O)N1CC[C@]23c4c5ccc(O)c4O[C@H]2c2[nH]c4c(c2C[C@@]3(O)[C@H]1C5)C[C@@]1(O)[C@H]2Cc3ccc(O)c5c3[C@@]1(CCN2CC1CC1)[C@H]4O5`, the Ke in [1] was determined as 11.7 nM. Also, the Ratio in assay [2] was 4.8; in assay [14] it was 0.67; in assay [3], 3; in [5], above 15; in assay [6], 2; in assay [7], 9.6. Further, the Ki on Mu-type opioid receptor came to 66 nM; in assay [15], 21 nM.

Turning to `N=C(N)NCCN1CC[C@]23c4c5ccc(O)c4O[C@H]2c2[nH]c4c(c2C[C@@]3(O)[C@H]1C5)C[C@@]1(O)[C@H]2Cc3ccc(O)c5c3C1(CCN2CC1CC1)[C@H]4O5`, in assay [1], the Ke was 3.8 nM. Moreover, the Ratio in [2] is 15; in assay [14], 1; in [3], 85; in assay [4], 27; in assay [5], 63; in assay [6], 1.7. Further, the Ratio in assay [7] turned out to be 27. Also, the figures for the Ki (at Mu-type opioid receptor; in assay [15]) were 50 nM and 0.59 nM, respectively.

In turn, `CCCCN1CC[C@]23c4c5ccc(O)c4O[C@H]2c2[nH]c4c(c2C[C@@]3(O)[C@H]1C5)C[C@@]1(O)[C@H]2Cc3ccc(O)c5c3[C@@]1(CCN2CC1CC1)[C@H]4O5` returned a Ke in assay [1] of 1.7 nM. Moreover, the Ki on Mu-type opioid receptor came out at 73 nM; in assay [15], 0.04 nM. The Ratio in [14] was determined as 1.9; in [3], 1820; in [6], 1.8; in assay [7] it was 61.

Turning to `CCN1CC[C@]23c4c5ccc(O)c4O[C@H]2c2[nH]c4c(c2C[C@@]3(O)[C@H]1C5)C[C@@]1(O)[C@H]2Cc3ccc(O)c5c3[C@@]1(CCN2CC1CC1)[C@H]4O5`, the Ke in [8] is 4.7 nM. For the same molecule, the Ratio in [9] was found to be 14; in assay [10] it was 3.5; in assay [11], 6.3; in assay [12], 1.6; in assay [13] it was 22.

`NCC(=O)N1CC[C@]23c4c5ccc(O)c4O[C@H]2c2[nH]c4c(c2C[C@@]3(O)[C@H]1C5)C[C@@]1(O)[C@H]2Cc3ccc(O)c5c3[C@@]1(CCN2CC1CC1)[C@H]4O5`: in [8], the Ke was 9.3 nM. Also, the Ratio in assay [9] was 8.4; in [10], 5.4; in assay [11], 2.2; in assay [12], 1.4; in assay [13], 11.8.

As to `CCCCCN1CC[C@]23c4c5ccc(O)c4O[C@H]2c2[nH]c4c(c2C[C@@]3(O)[C@H]1C5)C[C@@]1(O)[C@H]2Cc3ccc(O)c5c3[C@@]1(CCN2CC1CC1)[C@H]4O5`, the Ke in assay [8] stood at 3.8 nM. In addition, the Ratio was found to be 8.7 in assay [9]; 8.7 in assay [10]; 3.1 in assay [11]; 3.1 in assay [12]; 27 in [13].

As to `Oc1ccc2c3c1O[C@H]1c4[nH]c5c(c4C[C@@]4(O)[C@@H](C2)N(CCc2ccccc2)CC[C@]314)C[C@@]1(O)[C@H]2Cc3ccc(O)c4c3[C@@]1(CCN2CC1CC1)[C@H]5O4`, the Ke in [8] is 2.4 nM. The Ratio in [9] came to 24; in assay [10] it was 181; in [11], 2.4; in [12], 1.8; in assay [13] it was 44.
